pIC50: −log10 of the molar value.
Key:
Vasopressin V2 receptor [1] = biological target: T1, Vasopressin V2 receptor (Rattus norvegicus, UniProt Q00788); assay: Displacement of [3H]-AVP from its AVP-V2 receptor binding site in rat kidney
Outline: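 Radioligand competition with [3H]AVP on plasma membrane preparations, rat liver for V1a and rat kidney for V2. Assays run in duplicate. Reported intraassay variation is under 3% and interassay variation under 20%.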

Vasopressin V1a receptor [2] = biological target: T2, Vasopressin V1a receptor (Rattus norvegicus, UniProt P30560); assay: Displacement of [3H]AVP from AVP-V1a receptor binding site in rat liver
T2 sequence (P30560 whole entry): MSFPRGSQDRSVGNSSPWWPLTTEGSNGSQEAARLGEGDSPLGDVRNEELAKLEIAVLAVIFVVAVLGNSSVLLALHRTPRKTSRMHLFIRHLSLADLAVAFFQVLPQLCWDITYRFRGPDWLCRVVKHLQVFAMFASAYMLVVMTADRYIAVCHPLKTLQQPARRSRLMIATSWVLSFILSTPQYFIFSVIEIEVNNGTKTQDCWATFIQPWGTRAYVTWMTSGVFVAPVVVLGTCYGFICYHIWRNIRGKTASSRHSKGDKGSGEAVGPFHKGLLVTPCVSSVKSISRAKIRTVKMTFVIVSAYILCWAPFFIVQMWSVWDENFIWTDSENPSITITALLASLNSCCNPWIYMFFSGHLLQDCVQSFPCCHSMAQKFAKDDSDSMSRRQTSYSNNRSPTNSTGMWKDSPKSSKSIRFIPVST
Outline: (§1)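 Radioligand competition with [3H]AVP on plasma membrane preparations, rat liver for V1a and rat kidney for V2. […] Assays run in duplicate. Reported intraassay variation is under 3% and interassay variation under 20%.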

Vasopressin V2 receptor [3] = biological target: T1, Vasopressin V2 receptor; assay: Compound was tested for its ability to displace [3H]AVP from its specific binding sites in rat Kidney (AVP-V2 receptor).; outline: as §1
Vasopressin V1a receptor [4] = biological target: T2, Vasopressin V1a receptor; assay: Compound was tested for its ability to displace [3H]AVP from its specific binding sites in Rat liver (AVP-V1a receptor).; outline: as §1
Rattus norvegicus [5] = assay: Dose(mg/kg) required for a 3-fold increase in the 2-h urine volume over the control rats.; type: functional
Outline: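 Hydrated conscious rats, compound given orally at three or four doses. Spontaneously voided urine collected every 2 h over 8 h. ED3 (mg/kg) read from the dose–response curve as the dose giving a 3-fold rise in 2-h urine volume over control rats. ">" means no 3-fold rise at the highest dose tested.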

Rattus norvegicus [6] = assay: UV values mean 2-h urine volume (mL) when the compound was administered orally at a dose of 10 mg/kg; type: functional; settings: route oral
Outline: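 Conscious rats dosed orally at 10 mg/kg, with urine voided spontaneously. The value is urine volume (mL) collected over the first 2 h, given as mean ± SEM of 4 rats and set against control rats (n = 4).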

T1 sequence (Q00788 whole entry): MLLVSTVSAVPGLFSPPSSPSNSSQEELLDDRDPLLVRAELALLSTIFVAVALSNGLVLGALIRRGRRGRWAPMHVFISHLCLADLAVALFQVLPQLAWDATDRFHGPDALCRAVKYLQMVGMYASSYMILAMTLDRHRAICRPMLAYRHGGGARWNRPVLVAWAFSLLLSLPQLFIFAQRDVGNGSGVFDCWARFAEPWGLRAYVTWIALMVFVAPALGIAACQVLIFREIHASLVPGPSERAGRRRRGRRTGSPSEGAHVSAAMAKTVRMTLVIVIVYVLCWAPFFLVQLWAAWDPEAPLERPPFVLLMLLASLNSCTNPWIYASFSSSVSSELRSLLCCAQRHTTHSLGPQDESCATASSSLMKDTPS

Row | Structure (SMILES) | pIC50 (Vasopressin V2 receptor [1]) | pIC50 (Vasopressin V1a receptor [2]) | pIC50 (Vasopressin V2 receptor [3]) | pIC50 (Vasopressin V1a receptor [4]) | ED3 (Rattus norvegicus [5]) [mg/kg] | Activity (Rattus norvegicus [6]) [mL]
1 | CCCC(=O)Nc1ccc(C(=O)N2CCCc3ccccc32)cc1 | 5.15 | 5.37 |  |  |  | 
2 | Cc1ccc(C(=O)Nc2ccc(C(=O)N3CCCC(N(C)C)c4ccccc43)cc2)cc1 (stereo not given) | 7.36 | 4.59 |  |  |  | 
3 | Cc1ccccc1C(=O)Nc1ccc(C(=O)N2CCOc3ccccc32)cc1 | 5.39 | 5.11 |  |  |  | 
4 | Cc1ccc(C(=O)Nc2ccc(C(=O)N3CCCc4ccccc43)cc2)c(C)c1 | 6.68 | 5.48 |  |  |  | 
5 | Cc1ccc(C(=O)Nc2ccc(C(=O)N3CCCc4ccccc43)cc2)cc1C | 5.92 | < 4.00 |  |  |  | 
6 | CC(=O)O/N=C1\CCCN(C(=O)c2ccc(NC(=O)c3ccccc3C)cc2)c2ccccc21 |  |  | 7.24 | 5.64 | > 30 | 
7 | Cc1cccc(C(=O)Nc2ccc(C(=O)N3CCCc4ccccc43)cc2)c1 | 6.17 | 5.51 |  |  |  | 
8 | O=C(Nc1cccc(C(=O)N2CCCc3ccccc32)c1)c1ccccc1 | 4.40 | < 4.00 |  |  |  | 
9 | O=C(Nc1ccc(C(=O)N2CCCCc3ccccc32)cc1)Oc1ccccc1 |  |  | 6.10 | 5.11 |  | 
10 | Cc1ccccc1C(=O)N(C)c1ccc(C(=O)N2CCCC(N(C)C)c3ccccc32)cc1 (stereo not given) | 6.00 | 4.72 |  |  |  | 
11 | Cc1ccccc1C(=O)Nc1ccc(C(=O)N2CCN(C)c3ccccc32)cc1 | 6.40 | 5.29 |  |  |  | 
12 | O=C(Nc1ccc(C(=O)N2CCCc3ccccc32)cc1)c1ccco1 | 5.19 | 5.40 |  |  |  | 
13 | O=C(Nc1ccc(C(=O)N2CCCc3ccccc32)cc1)c1cccnc1 | 5.12 | 4.96 |  |  |  | 
14 | O=C(Nc1ccc(C(=O)N2CCCc3ccccc32)cc1)c1ccc(Cl)cc1Cl | 6.60 | < 4.00 |  |  |  | 
15 | O=C(Nc1ccccc1C(=O)N1CCCc2ccccc21)c1ccccc1 | 4.66 | 4.06 |  |  |  | 
16 | O=C(Nc1ccc(C(=O)N2CCCc3ccccc32)cc1)c1ccc(Cl)cc1 | 5.72 | 5.29 |  |  |  | 
17 | CC(=O)NC1CCCN(C(=O)c2ccc(NC(=O)c3ccccc3C)cc2)c2ccccc21 (stereo not given) | 6.82 | 5.49 |  |  | >30 | 
18 | O=C(Nc1ccc(C(=O)N2CCCc3ccccc32)cc1)c1cc(Cl)cc(Cl)c1 | 7.09 | 5.03 |  |  |  | 
19 | O=C(Cc1ccccc1)Nc1ccc(C(=O)N2CCCc3ccccc32)cc1 | 6.00 | 5.49 |  |  |  | 
20 | CCCCOc1ccc(C(=O)Nc2ccc(C(=O)N3CCCc4ccccc43)cc2)cc1 | < 4.00 | < 4.00 |  |  |  | 
21 | O=C(Nc1ccc(C(=O)N2CCCc3ccccc32)cc1)c1cccc(Cl)c1 |  | 5.19 |  |  |  | 
22 | Cc1ccccc1C(=O)Nc1ccc(C(=O)N2CCCC(N(C)CC#N)c3ccccc32)cc1 (stereo not given) | 7.60 | 5.49 |  |  | >30 | 
23 | Cc1ccccc1C(=O)Nc1ccc(C(=O)N2CCCC(N(C)CC(N)=O)c3ccccc32)cc1 (stereo not given) |  |  |  |  | 6.4 | 6.2
24 | CC(=O)Nc1ccccc1C(=O)Nc1ccc(C(=O)N2CCCC(N(C)C)c3ccccc32)cc1 (stereo not given) | 6.19 | 4.80 |  |  |  | 
25 | O=C(Nc1ccc(C(=O)N2CCCc3ccccc32)cc1)c1cccc([N+](=O)[O-])c1 | 6.12 | 4.80 |  |  |  | 
26 | O=C(Nc1ccc(C(=O)N2CCCc3ccccc32)cc1)c1ccc([N+](=O)[O-])cc1 | 5.19 | < 4.00 |  |  |  | 
27 | CC(=O)Nc1ccc(C(=O)N2CCCc3ccccc32)cc1 | < 4.00 | 4.13 |  |  |  | 
28 | Cc1ccc(C(=O)Nc2ccc(C(=O)N3CCCc4ccccc43)cc2)cc1 | 5.85 | 5.00 |  |  |  | 
29 | CCOc1ccc(C(=O)Nc2ccc(C(=O)N3CCCc4ccccc43)cc2)cc1 | < 4.00 | 4.85 |  |  |  | 
30 | CN(C)C1CCCN(C(=O)c2ccc(NC(=O)c3ccccc3)cc2)c2ccccc21 (stereo not given) | 7.57 | 5.52 |  |  | >30 | 

The next lines start with results.

Row | pIC50 (Vasopressin V2 receptor [1]) | pIC50 (Vasopressin V1a receptor [2]) | pIC50 (Vasopressin V2 receptor [3]) | pIC50 (Vasopressin V1a receptor [4]) | Structure (SMILES) | ED3 (Rattus norvegicus [5]) [mg/kg] | Activity (Rattus norvegicus [6]) [mL]
31 | 5.80 | 5.60 |  |  | O=C(c1ccc(NS(=O)(=O)c2ccccc2)cc1)N1CCCCc2ccccc21 |  | 
32 | 7.57 | 5.52 |  |  | CN(C)C1CCCN(C(=O)c2ccc(NC(=O)c3ccccc3Cl)cc2)c2ccccc21 (stereo not given) | 4.2 | 7
33 | 7.54 | 6.85 |  |  | Cc1ccccc1C(=O)Nc1ccc(C(=O)N2CCCC(O)c3ccccc32)cc1 (stereo not given) |  | 3.6
34 | 7.54 | 7.35 |  |  | O=C(Nc1ccc(C(=O)N2CCCCc3ccccc32)cc1)c1ccccc1Cl |  | 
35 |  | 5.55 |  |  | COc1cccc(C(=O)Nc2ccc(C(=O)N3CCCc4ccccc43)cc2)c1 |  | 
36 | 7.30 | 6.05 |  |  | CCCNC1CCCN(C(=O)c2ccc(NC(=O)c3ccccc3C)cc2)c2ccccc21 (stereo not given) | 6.6 | 5.6
37 | 6.38 | 5.80 |  |  | O=C(Nc1ccc(C(=O)N2CCCc3ccccc32)cc1)c1ccccc1Cl |  | 
38 | 7.66 | 5.92 |  |  | CCCN(C)C1CCCN(C(=O)c2ccc(NC(=O)c3ccccc3C)cc2)c2ccccc21 (stereo not given) | 4.9 | 8.3
39 | 6.72 | 5.72 |  |  | CN(C)C1CCCN(C(=O)c2ccc(NC(=O)c3ccccc3N)cc2)c2ccccc21 (stereo not given) |  | 
40 | 7.54 | 5.80 |  |  | CCNC1CCCN(C(=O)c2ccc(NC(=O)c3ccccc3C)cc2)c2ccccc21 (stereo not given) | 8 | 5.4
41 | 7.70 | 5.59 |  |  | CN(C)C1CCCN(C(=O)c2ccc(NC(=O)c3cc(Cl)cc(Cl)c3)cc2)c2ccccc21 (stereo not given) |  | 
42 | 5.68 | 5.72 |  |  | COc1ccccc1C(=O)Nc1ccc(C(=O)N2CCCc3ccccc32)cc1 |  | 
43 | 5.74 | 5.66 |  |  | COc1ccc(C(=O)Nc2ccc(C(=O)N3CCCc4ccccc43)cc2)cc1 |  | 
44 | 7.89 | 5.89 |  |  | CN(C)C1CCCN(C(=O)c2ccc(NC(=O)c3ccc(Cl)cc3Cl)cc2)c2ccccc21 (stereo not given) |  | 
45 | 6.85 | 5.55 |  |  | O=C(Nc1ccc(C(=O)N2CCCC(N3CCCCC3)c3ccccc32)cc1)c1ccccc1Cl (stereo not given) |  | 
46 | 7.02 | 5.55 |  |  | CNC(=O)NC1CCCN(C(=O)c2ccc(NC(=O)c3ccccc3C)cc2)c2ccccc21 (stereo not given) |  | 
47 | 7.62 | 6.14 |  |  | CNC1CCCN(C(=O)c2ccc(NC(=O)c3ccccc3C)cc2)c2ccccc21 (stereo not given) | 4.6 | 8.3

Row | pIC50 (Vasopressin V2 receptor [1]) | pIC50 (Vasopressin V1a receptor [2]) | pIC50 (Vasopressin V2 receptor [3]) | pIC50 (Vasopressin V1a receptor [4]) | Structure (SMILES) | ED3 (Rattus norvegicus [5]) [mg/kg] | Activity (Rattus norvegicus [6]) [mL]
48 | 5.09 | 5.62 |  |  | CC(C)C(=O)Nc1ccc(C(=O)N2CCCc3ccccc32)cc1 |  | 
49 | 7.85 | 5.62 |  |  | Cc1cccc(C(=O)Nc2ccc(C(=O)N3CCCC(N(C)C)c4ccccc43)cc2)c1 (stereo not given) | >30 | 
50 |  | 5.85 |  |  | Cc1ccccc1C(=O)Nc1ccc(C(=O)N2CCCc3ccccc32)cc1 |  | 
51 | 7.54 | 6.01 |  |  | CCOC(=O)CN(C)C1CCCN(C(=O)c2ccc(NC(=O)c3ccccc3C)cc2)c2ccccc21 (stereo not given) | >30 | 
52 | 6.96 | 5.92 |  |  | Cc1ccccc1C(=O)Nc1ccc(C(=O)N2CCCOc3ccccc32)cc1 |  | 
53 | 6.74 | 6.12 |  |  | O=C(Nc1ccccc1)Nc1ccc(C(=O)N2CCCCc3ccccc32)cc1 |  | 
54 | 5.21 | 5.64 |  |  | O=C(CCc1ccccc1)Nc1ccc(C(=O)N2CCCc3ccccc32)cc1 |  | 
55 | 6.28 | 5.57 |  |  | O=C(Nc1ccc(C(=O)N2CCCc3ccccc32)cc1)c1ccccc1[N+](=O)[O-] |  | 
56 | 6.52 | 6.20 |  |  | Cc1ccccc1C(=O)Nc1ccc(C(=O)N2CCOCc3ccccc32)cc1 |  | 
57 |  | 5.80 |  |  | O=C(Nc1ccc(C(=O)N2CCCc3ccccc32)cc1)c1ccccc1 |  | 
58 | 7.15 | 5.59 |  |  | CN(C)C1CCCN(C(=O)c2ccc(NC(=O)c3ccccc3[N+](=O)[O-])cc2)c2ccccc21 (stereo not given) |  | 
59 | 6.77 | 5.74 |  |  | Cc1ccccc1C(=O)Nc1ccc(C(=O)N2CCN(C)Cc3ccccc32)cc1 |  | 
60 | 5.77 | 5.77 |  |  | O=C(Nc1ccc(C(=O)N2CCCc3ccccc32)cc1)c1ccsc1 |  | 
61 | 7.11 | 6.00 |  |  | COc1ccccc1C(=O)Nc1ccc(C(=O)N2CCCC(N(C)C)c3ccccc32)cc1 (stereo not given) |  | 
62 | 7.49 | 6.41 |  |  | Cc1ccccc1C(=O)Nc1ccc(C(=O)N2CCCC(N)c3ccccc32)cc1 (stereo not given) |  | 
63 |  | 5.85 |  |  | Cc1ccccc1C(=O)Nc1ccc(C(=O)N2CCCC(N(C)C)c3ccccc32)cc1 (stereo not given) [MOZAVAPTAN] | 3.8 | 12.3
